The source of these data is ChEMBL document CHEMBL1139657, “Isothiazoloquinolones containing functionalized aromatic hydrocarbons at the 7-position: synthesis and in vitro activity of a series of potent antibacterial agents with diminished cytotoxicity in human cells” (Bioorg Med Chem Lett, 2006).

≈ marks a conversion by molar mass, not a printed value. Where only a bound is given, the exact number is not on record here.

In one test the test system is HEp-2. Kind of test: Cytotoxicity against human Hep2 laryngeal carcinoma cell line. Type of test: functional.
For test [1], the system named is Staphylococcus aureus. Kind of test: Antimicrobial activity against Staphylococcus aureus ATCC 29213. Type of test: functional. Put shortly: (§1)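 MIC taken as lowest concentration giving no visible bacterial growth after incubation at 37 °C for 18–24 h.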
Test [2] concerns Staphylococcus aureus. Kind of test: Antimicrobial activity against methicillin-resistant Staphylococcus aureus 700699. Type of test: functional. Put shortly:
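MIC taken as the lowest compound concentration preventing visible bacterial growth after incubation at 37 °C for 18–24 h.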

For another test, the system named is Escherichia coli. Kind of test: Antimicrobial activity against Escherichia coli ATCC 25922. The class given is functional. In a few lines: as §1
In the next test the target is DNA gyrase (Escherichia coli, UniProt P0AES4+P0AES6). Kind of test: Inhibitory activity against wild type Escherichia coli gyrase. The class given is protein-complex assay.
Test [3] addresses DNA topoisomerase 4 subunit A (Staphylococcus aureus, UniProt P0C1U9). Briefly: Inhibitory activity against wild type Staphylococcus aureus topoisomerase 4.
Test [4] deals with DNA topoisomerase II (Homo sapiens) (UniProt P11388+Q02880). Briefly: Inhibitory activity against human topoisomerase 2. The class given is protein assay.

As a reminder, the CC50 is the concentration that lowers cell viability or growth by half. Lower therefore signals greater toxicity to the cells. The term MIC denotes the lowest concentration that inhibits growth of the organism. Low readings indicate a more susceptible organism, high ones a less susceptible organism. For orientation: IC50 means the concentration that inhibits the measured activity by half. Low readings indicate inhibition by little substance, high ones a need for much substance.

Chain of DNA topoisomerase 4 subunit A (P0C1U9 whole entry): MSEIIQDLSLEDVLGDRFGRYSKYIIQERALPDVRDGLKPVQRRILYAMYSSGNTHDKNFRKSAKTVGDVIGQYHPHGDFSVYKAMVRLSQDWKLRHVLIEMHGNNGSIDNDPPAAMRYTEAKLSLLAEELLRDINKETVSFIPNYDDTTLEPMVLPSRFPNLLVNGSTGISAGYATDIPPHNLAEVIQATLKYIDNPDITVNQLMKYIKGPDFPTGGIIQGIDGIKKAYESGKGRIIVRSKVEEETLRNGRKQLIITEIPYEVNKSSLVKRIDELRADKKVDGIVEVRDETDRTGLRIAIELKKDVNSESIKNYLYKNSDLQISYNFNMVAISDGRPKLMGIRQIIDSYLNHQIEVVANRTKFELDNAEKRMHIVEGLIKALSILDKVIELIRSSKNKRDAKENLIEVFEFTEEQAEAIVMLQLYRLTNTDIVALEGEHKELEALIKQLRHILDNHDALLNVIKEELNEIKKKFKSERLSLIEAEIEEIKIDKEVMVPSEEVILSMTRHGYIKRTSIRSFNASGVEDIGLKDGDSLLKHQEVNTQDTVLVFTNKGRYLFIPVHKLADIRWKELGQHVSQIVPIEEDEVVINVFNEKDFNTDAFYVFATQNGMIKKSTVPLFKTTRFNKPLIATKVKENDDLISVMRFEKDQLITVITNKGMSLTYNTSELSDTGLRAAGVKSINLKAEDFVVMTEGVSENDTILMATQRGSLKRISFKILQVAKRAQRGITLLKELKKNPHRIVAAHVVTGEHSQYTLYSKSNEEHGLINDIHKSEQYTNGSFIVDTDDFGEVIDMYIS

With `O=C(O)c1cn(C2CC2)c2cc(N3CCNCC3)c(F)cc2c1=O` [CIPROFLOXACIN], the half-maximal cytotoxic concentration (CC50) with HEp-2 was above 100 µM. The figures for the MIC with Staphylococcus aureus [1] and in the test with Staphylococcus aureus [2] were 0.25 µg/mL (≈ 0.754 µM) and 32 µg/mL (≈ 96.6 µM), respectively.

With `N#Cc1cccc(-c2cc3c(cc2F)c(=O)c2c(=O)[nH]sc2n3C2CC2)c1`, the CC50 in the test with HEp-2 was above 100 µM. Further, the MIC turned out to be 0.03 µg/mL (≈ 0.0795 µM) with Escherichia coli, 0.001 µg/mL (≈ 0.00265 µM) in the test on Staphylococcus aureus [1] and 0.125 µg/mL (≈ 0.331 µM) against Staphylococcus aureus [2].

In the case of `O=c1[nH]sc2c1c(=O)c1cc(F)c(N3CCNCC3)cc1n2C1CC1`, the half-inhibitory concentration (IC50) against DNA gyrase was determined as 0.1 µM; in test [3], 0.5 µM. In test [4], the EC2 came to 20 µM. This compound also had a CC50 in the test on HEp-2 of 7 µM. The MIC against Escherichia coli amounted to 0.004 µg/mL (≈ 0.0111 µM); against Staphylococcus aureus [1] it was 0.05 µg/mL (≈ 0.139 µM); in the test with Staphylococcus aureus [2], 4 µg/mL (≈ 11.1 µM).

On to `CO/N=C1\CN(c2nc3c(cc2F)c(=O)c(C(=O)O)cn3C2CC2)CC1CN` (stereo unspecified) [GEMIFLOXACIN], for which the figures for the IC50 (against DNA gyrase; in test [3]) were 0.5 µM and 0.3 µM, respectively. Also, the midpoint of cytotoxicity in the test with HEp-2, the CC50, lay at 46 µM. The results for the MIC against Escherichia coli, against Staphylococcus aureus [1] and with Staphylococcus aureus [2] were 0.015 µg/mL (≈ 0.0385 µM), 0.03 µg/mL (≈ 0.077 µM) and 2 µg/mL (≈ 5.14 µM), respectively.

`N#CCc1ccc(-c2cc3c(cc2F)c(=O)c2c(=O)[nH]sc2n3C2CC2)cc1` registered a half-maximal cytotoxic concentration (CC50) with HEp-2 of 84 µM. Further, the values for the minimal inhibitory concentration (MIC) against Escherichia coli, in the test on Staphylococcus aureus [1] and in the test on Staphylococcus aureus [2] were 0.02 µg/mL (≈ 0.0511 µM), 0.002 µg/mL (≈ 0.00511 µM) and 0.5 µg/mL (≈ 1.28 µM), respectively.

On to `O=c1[nH]sc2c1c(=O)c1cc(F)c(-c3cccc(F)c3)cc1n2C1CC1`, for which the half-maximal inhibitory concentration (IC50) on DNA gyrase came to 1 µM; in test [3], 7.2 µM. For the same compound, the EC2 in test [4] is above 150 µM. This compound returned a CC50 in the test with HEp-2 of 96 µM. In addition, the values for the minimum inhibitory concentration (MIC) against Escherichia coli, with Staphylococcus aureus [1] and against Staphylococcus aureus [2] were 0.125 µg/mL (≈ 0.337 µM), 0.004 µg/mL (≈ 0.0108 µM) and 1 µg/mL (≈ 2.7 µM), respectively.

Regarding `O=c1[nH]sc2c1c(=O)c1cc(F)c(-c3cccc(CO)c3)cc1n2C1CC1`, the IC50 worked out at 0.5 µM on DNA gyrase and 8.2 µM in test [3]. In addition, the MIC was 0.125 µg/mL (≈ 0.327 µM) with Escherichia coli, 0.008 µg/mL (≈ 0.0209 µM) against Staphylococcus aureus [1] and 2 µg/mL (≈ 5.23 µM) against Staphylococcus aureus [2].

Take `O=c1[nH]sc2c1c(=O)c1cc(F)c(-c3cccc(O)c3)cc1n2C1CC1`: the IC50 on DNA gyrase is 0.2 µM; in test [3], 1.6 µM. Moreover, the 50% cytotoxic concentration (CC50) with HEp-2 was above 100 µM. The minimum inhibitory concentration (MIC) was 0.06 µg/mL (≈ 0.163 µM) with Escherichia coli, 0.004 µg/mL (≈ 0.0109 µM) in the test with Staphylococcus aureus [1] and 0.25 µg/mL (≈ 0.679 µM) in the test on Staphylococcus aureus [2].

As for `NCCc1ccc(-c2cc3c(cc2F)c(=O)c2c(=O)[nH]sc2n3C2CC2)cc1`, in the test with HEp-2, the CC50 is 11 µM. Also, the figures for the MIC against Escherichia coli, in the test with Staphylococcus aureus [1] and with Staphylococcus aureus [2] were 0.06 µg/mL (≈ 0.152 µM), 0.02 µg/mL (≈ 0.0506 µM) and above 64 µg/mL, respectively.

In the test on HEp-2, `CN(C)c1cccc(-c2cc3c(cc2F)c(=O)c2c(=O)[nH]sc2n3C2CC2)c1` displayed a CC50 above 100 µM. The figures for the MIC with Escherichia coli, with Staphylococcus aureus [1] and against Staphylococcus aureus [2] were 2 µg/mL (≈ 5.06 µM), 0.06 µg/mL (≈ 0.152 µM) and 32 µg/mL (≈ 80.9 µM), respectively.

With `COc1ccc(-c2cc3c(cc2F)c(=O)c2c(=O)[nH]sc2n3C2CC2)cc1`, the midpoint of cytotoxicity in the test with HEp-2, the CC50, lay at 91 µM. In addition, the values for the minimal inhibitory concentration (MIC) against Escherichia coli, against Staphylococcus aureus [1] and in the test with Staphylococcus aureus [2] were 0.125 µg/mL (≈ 0.327 µM), 0.015 µg/mL (≈ 0.0392 µM) and 2 µg/mL (≈ 5.23 µM), respectively.

With `O=c1[nH]sc2c1c(=O)c1cc(F)c(-c3cccc(C4CCCCN4)c3)cc1n2C1CC1` (stereo unspecified), the IC50 at DNA gyrase was 0.7 µM; in test [3], 2.7 µM. This compound displayed a 50% cytotoxic concentration (CC50) with HEp-2 of 4 µM. Further, the MIC stood at 0.125 µg/mL (≈ 0.287 µM) in the test with Escherichia coli, 0.06 µg/mL (≈ 0.138 µM) in the test with Staphylococcus aureus [1] and 8 µg/mL (≈ 18.4 µM) with Staphylococcus aureus [2].

Regarding `CC(=O)Nc1cccc(-c2cc3c(cc2F)c(=O)c2c(=O)[nH]sc2n3C2CC2)c1`, the minimal inhibitory concentration (MIC) came to 0.125 µg/mL (≈ 0.305 µM) with Escherichia coli, 0.004 µg/mL (≈ 0.00977 µM) against Staphylococcus aureus [1] and 64 µg/mL (≈ 156 µM) in the test with Staphylococcus aureus [2].

`N#Cc1ccccc1-c1cc2c(cc1F)c(=O)c1c(=O)[nH]sc1n2C1CC1`: the CC50 in the test with HEp-2 was above 85 µM. The minimum inhibitory concentration (MIC) in the test on Escherichia coli is 2 µg/mL (≈ 5.3 µM); in the test on Staphylococcus aureus [1], 0.125 µg/mL (≈ 0.331 µM); in the test with Staphylococcus aureus [2], above 64 µg/mL.

`CN(C)c1ccc(-c2cc3c(cc2F)c(=O)c2c(=O)[nH]sc2n3C2CC2)cc1` returned a CC50 in the test with HEp-2 of 51 µM. The values for the minimal inhibitory concentration (MIC) in the test with Escherichia coli, in the test with Staphylococcus aureus [1] and against Staphylococcus aureus [2] were 0.5 µg/mL (≈ 1.26 µM), 0.001 µg/mL (≈ 0.00253 µM) and 4 µg/mL (≈ 10.1 µM), respectively.

Compound `NCC(=O)Nc1ccc(-c2cc3c(cc2F)c(=O)c2c(=O)[nH]sc2n3C2CC2)cc1` returned a 50% cytotoxic concentration (CC50) in the test on HEp-2 above 75 µM. Further, the MIC against Escherichia coli worked out at 1 µg/mL (≈ 2.36 µM); in the test with Staphylococcus aureus [1] it was 0.25 µg/mL (≈ 0.589 µM); with Staphylococcus aureus [2] it was 64 µg/mL (≈ 151 µM).

Regarding `NCc1cccc(-c2cc3c(cc2F)c(=O)c2c(=O)[nH]sc2n3C2CC2)c1`, the half-maximal inhibitory concentration (IC50) came out at 0.1 µM on DNA gyrase and 0.2 µM in test [3]. The 50% cytotoxic concentration (CC50) in the test on HEp-2 was 8 µM. The minimal inhibitory concentration (MIC) was found to be 0.015 µg/mL (≈ 0.0393 µM) against Escherichia coli, 0.015 µg/mL (≈ 0.0393 µM) in the test with Staphylococcus aureus [1] and 2 µg/mL (≈ 5.24 µM) against Staphylococcus aureus [2].

Regarding `O=c1[nH]sc2c1c(=O)c1cc(F)c(-c3ccc(F)cc3)cc1n2C1CC1`, the cytotoxic concentration (CC50) in the test with HEp-2 is above 100 µM. Besides, the figures for the MIC in the test with Escherichia coli, in the test on Staphylococcus aureus [1] and in the test on Staphylococcus aureus [2] were 0.25 µg/mL (≈ 0.675 µM), 0.03 µg/mL (≈ 0.081 µM) and 32 µg/mL (≈ 86.4 µM), respectively.

Take `COc1c(N2CCNC(C)C2)c(F)cc2c(=O)c(C(=O)O)cn(C3CC3)c12` (stereo unspecified) [GATIFLOXACIN]: the IC50 on DNA gyrase was determined as 0.5 µM; in test [3] it was 1.2 µM. In addition, in the test on HEp-2, half-maximal cytotoxicity (CC50) was put at 67 µM. Also, the MIC with Escherichia coli turned out to be 0.015 µg/mL (≈ 0.04 µM); against Staphylococcus aureus [1], 0.125 µg/mL (≈ 0.333 µM); against Staphylococcus aureus [2], 8 µg/mL (≈ 21.3 µM).
